Source: PubChem (several laboratories)
STAT1 act – STAT1 signaling activators, primary screen, cell-based, HTS, luciferase reporter. activation (% of control), % at 5.5 µM. NIH 3T3 STAT1-luciferase reporter, IFN-gamma, luminescence; 100% = IFN-gamma alone, no compound. 200,000 tested, 2.6% active;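 active = activation above the screen-wide mean activation plus 3 SD, cut at about 130% in these data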;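 note: raw ratio to IFN-gamma control signal so 100% means no change and 0% no light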
HSV augment – enhancers of HSV replication in host cells, fold increase, host cell viability; maximum fold increase; 220,000 tested, 0.005% active; HSV replication augmentation in cells; in the data active = maximum fold increase above about 1.5; inconclusive = no clear call, values can overlap the other calls; tested in PC3 cells
STAT3 inh – IL-6 driven STAT3 reporter inhibitors, primary screen, U3A cells, luciferase, luminescence, MLSCN library. 190,000 tested, 0.89% active. IL-6 STAT3-luciferase reporter; host cell line lacks STAT1. inhibition, % at 5.5 µM. AID 862, 2007;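 active = inhibition above the mean inhibition across all screened compounds plus 3 SD, cut at about 44% in these data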;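 note: 0% = DMSO only wells and 100% = 100 µM nifuroxazide control wells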
STAT3 activator – IL-6 driven STAT3 reporter potentiators, primary screen, U3A cells, luciferase, luminescence, MLSCN library. IL-6 STAT3-luciferase reporter; 100% = signal with IL-6 EC80 alone. 190,000 tested, 0.91% active. activation (% of control), % at 5.6 µM. AID 871, 2007;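 active = activation above the screen-wide mean of compound activation plus 3 SD, cut at about 130% in these data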;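 note: 0% = background luminescence of wells with medium and substrate only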
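Test system: STAT3-luciferase reporter U3A cells; Detection: reporter luminescence signal; Times: 1 h compound pre-exposure, 6 h IL-6 stimulation, 37 °C; Benchmarks: IL-6-only high control; Also added: IL-6 stimulus at 33 ng/mL final.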
STAT1 blocker – STAT1 signaling inhibitors, primary screen, cell-based, HTS, luciferase reporter. inhibition, % at 5.5 µM. NIH 3T3 STAT1-luciferase reporter, IFN-gamma, luminescence. AID 920, 2007. 200,000 tested, 0.35% active;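 active = inhibition above a set limit, the mean inhibition across all tested compounds plus 3 SD, cut at about 34% in these data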;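 note: 0% = IFN-gamma with DMSO and 100% = IFN-gamma with 300 µM nifuroxazide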
Cl transport mod – KCC2 cotransporter modulators, thallium flux, primary screen, cell-based, HEK293 KCC2, FluoZin-2 fluorescence, MLSMR. B-score of Tl+ flux slope (higher = more flux/activation; lower = inhibition) at 10 µM. 190,000 tested, 2.2% active. KCC2 cells, thallium flux FluoZin-2 fluorescence;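 active = thallium flux slope and its plate-corrected score both differing from the plate sample mean at a set confidence after two filtering rounds, in either direction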;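 note: slope of fluorescence scaled to starting intensity during 10 to 20 s after thallium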
Target sequence (Q9H2X9 whole entry, looked up): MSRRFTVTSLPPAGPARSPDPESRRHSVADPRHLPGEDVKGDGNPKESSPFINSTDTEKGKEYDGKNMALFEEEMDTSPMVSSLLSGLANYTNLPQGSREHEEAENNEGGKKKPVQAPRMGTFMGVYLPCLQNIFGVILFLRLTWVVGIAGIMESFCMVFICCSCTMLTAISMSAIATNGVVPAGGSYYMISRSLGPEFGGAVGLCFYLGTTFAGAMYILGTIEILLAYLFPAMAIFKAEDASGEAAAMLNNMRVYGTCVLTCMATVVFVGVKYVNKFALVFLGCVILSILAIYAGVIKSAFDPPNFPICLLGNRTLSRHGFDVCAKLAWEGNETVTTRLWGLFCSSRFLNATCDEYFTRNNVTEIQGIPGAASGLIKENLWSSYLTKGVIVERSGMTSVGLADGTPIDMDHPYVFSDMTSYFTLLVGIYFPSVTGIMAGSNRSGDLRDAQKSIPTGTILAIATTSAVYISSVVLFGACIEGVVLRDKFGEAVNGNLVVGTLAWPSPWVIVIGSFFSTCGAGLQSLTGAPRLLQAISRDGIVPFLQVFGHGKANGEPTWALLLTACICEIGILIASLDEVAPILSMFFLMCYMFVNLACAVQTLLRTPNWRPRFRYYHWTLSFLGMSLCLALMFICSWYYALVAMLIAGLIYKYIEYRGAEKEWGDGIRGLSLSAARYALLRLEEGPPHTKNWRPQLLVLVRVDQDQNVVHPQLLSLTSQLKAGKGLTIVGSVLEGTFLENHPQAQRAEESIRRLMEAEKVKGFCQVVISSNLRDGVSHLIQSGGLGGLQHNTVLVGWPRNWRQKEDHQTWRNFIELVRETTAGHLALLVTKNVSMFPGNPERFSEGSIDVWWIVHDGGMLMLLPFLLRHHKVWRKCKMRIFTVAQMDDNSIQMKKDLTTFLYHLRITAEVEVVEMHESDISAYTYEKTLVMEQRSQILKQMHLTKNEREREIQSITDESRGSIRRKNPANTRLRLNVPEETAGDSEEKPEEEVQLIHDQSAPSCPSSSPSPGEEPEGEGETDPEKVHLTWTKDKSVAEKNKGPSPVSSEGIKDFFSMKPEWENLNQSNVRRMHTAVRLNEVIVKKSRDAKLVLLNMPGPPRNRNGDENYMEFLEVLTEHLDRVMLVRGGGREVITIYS
KCC2 secondary – KCC2 modulators in sodium-free buffer, confirmation, cell-based, HEK293 KCC2, thallium flux, secondary assay; normalised thallium flux (F/F0 slope) at 10 µM; shares compounds with Cl transport mod; FluoZin2 fluorescence; hits give high values; 3,700 tested, 15% active;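 active = thallium flux slope above the same plate's solvent-only control mean plus 3 SD; inconclusive = the two replicate wells disagree; inactive = no significant difference from solvent-only control wells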
KCC2 bumet counter – thallium flux persisting under bumetanide in KCC2 cells, confirmation, counter-screen for KCC2 modulator project, cell-based, HEK293 KCC2, FluoZin2, secondary assay 3 | shares compounds with Cl transport mod | HEK293-KCC2 + bumetanide/ouabain; hits give high values | normalized thallium flux at 10 µM | 3,700 tested, 49% active | AID 1714, 2009;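 active = thallium entry rate above the same plate's blocked-transporter control wells by more than 3 SD; inconclusive = the two repeat wells disagree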;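 note: raw slope of fluorescence over initial fluorescence between 10 and 20 s after thallium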
KCC2 secondary2 – KCC2 modulators without ouabain present, confirmation, cell-based, HEK293 KCC2, thallium flux, FluoZin2, secondary assay 2 | thallium flux FluoZin2 fluorescence; actives lie on both sides; F/F0 rise rate, 10–20 s post-thallium | normalized thallium flux at 10 µM | shares compounds with Cl transport mod | AID 1715, 2009 | 3,700 tested, 23% active;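 active = thallium flux slope more than 3 SD above or below the plate's solvent-only control mean, mostly below; inconclusive = the two repeat wells disagreed; inactive = no significant shift from solvent-only controls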;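 note: raw slope with 0.1% DMSO as baseline and bumetanide as block control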
HEK293 Tl flux – thallium flux modulation in parental HEK cells, confirmation, counter-screen for KCC2 modulator project, cell-based, counterscreen 1 | shares compounds with Cl transport mod | HEK293 parental cells, thallium flux FluoZin2, ouabain; baseline-ratio fluorescence slope, 10–20 s after thallium | thallium flux rate (normalised fluorescence) at 10 µM | 3,700 tested, 46% active | AID 1716, 2009;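 active = thallium flux rate significantly above the same plate's solvent-only control wells, beyond their mean plus 3 SD; inconclusive = the two replicate wells gave conflicting results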
KCC2 ouabain – KCC2 inhibitors and activators, ouabain retest, confirmation, HEK-KCC2 cells; 3,700 tested, 48% active; HEK293-KCC2, thallium flux FluoZin2 fluorescence; bidirectional: low = inhibitor, high = activator; raw Tl+ flux slope (below DMSO = inhibition, above = activation) at 10 µM; shares compounds with Cl transport mod;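 active = thallium flux slope beyond 3 SD from same-plate DMSO control mean in most replicates, usually higher, sometimes lower; inconclusive = repeat tests gave conflicting results; inactive = no significant difference from controls in most replicates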;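 note: slope of initial-normalized fluorescence between seconds 10 and 20 after thallium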
HEK293 Tl flux2 – native HEK Tl+ uptake effects, second counter-screen – HEK cells, counterscreen 2, counter-screen for KCC2 modulator project, confirmation; thallium flux slope at 10 µM; HEK293 parental, thallium flux FluoZin-2 fluorescence slope; 3,700 tested, 33% active; AID 1718, 2009; shares compounds with Cl transport mod;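 active = thallium flux slope above the same plate's solvent-control mean plus 3 SD in both duplicate wells; inconclusive = duplicate wells that disagreed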;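 note: run without ouabain in cells lacking the KCC2 cotransporter; slope of fluorescence scaled to its starting value between 10 and 20 s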
* marks the source's active call; other numbers are inactive results; i = inactive; ? = inconclusive; nt = no result shown. Rows were chosen to be rich in hits. Some 5.5% of all compounds tested hit in one or more screens of this group.

SMILES	STAT1 act	HSV augment	STAT3 inh	STAT3 activator	STAT1 blocker	Cl transport mod	KCC2 secondary	KCC2 bumet counter	KCC2 secondary2	HEK293 Tl flux	KCC2 ouabain	HEK293 Tl flux2
CC(=O)Nc1cccc(NC(=O)Nc2cccc(F)c2)c1	115	i	20	87	-19	0.29	nt	nt	nt	nt	nt	nt
N#C/C(=C\c1ccc(-c2ccc([N+](=O)[O-])cc2)o1)C(=O)Nc1nc(-c2cccs2)cs1	nt	i	nt	nt	nt	1.9	nt	nt	nt	nt	nt	nt
COc1ccc(OC)c2sc(NNC(=O)COc3ccccc3)nc12	93	i	-3	104	6	3.4*	0.0074	0.012*	0.031	0.011*	?	0.013*
O=C(NC1CCCC1)C1CCCN1C(=O)Nc1ccccc1 (centres undefined)	104	i	1	104	-4	-0.33	nt	nt	nt	nt	nt	nt
COCCNC(=O)CN(c1cc(C(F)(F)F)ccc1Cl)S(C)(=O)=O	92	i	9	97	9	-4*	0.0085	?	0.028	?	0.019	0.011
Cc1ccc(CC(=O)Nc2cccnc2)cc1	96	i	8	96	2	-0.54	nt	nt	nt	nt	nt	nt
COc1ccc2[nH]c(=O)c(C(c3nnnn3CC3CCCO3)N3CCc4ccccc4C3)cc2c1 (centres undefined)	93	i	-4	109	7	-5.1*	0.0096	0.007	0.029	0.0071	0.03	0.0099
CC(C)OC(=O)C(C)Oc1ccc(C(=O)NCCc2ccccc2)cc1 (centres undefined)	98	i	-11	107	2	-0.24	nt	nt	nt	nt	nt	nt
CNS(=O)(=O)c1cccc2nsnc12	110	i	2	101	-11	0.14	0.0088	?	0.031	0.008	0.021	0.011
O=c1oc2ccccc2c(Nc2ccc3ccccc3c2)c1[N+](=O)[O-]	90	i	-33	133*	11	-3.8*	0.0091	0.0072	0.031	0.0042	0.015*	0.011
Cc1cccc(-c2nc3cc([N+](=O)[O-])ccc3o2)c1	116	i	19	87	-19	1.6	nt	nt	nt	nt	nt	nt
COc1ccccc1-c1cc(C(=O)N2CCCc3ccccc32)no1	124	i	18	94	-27	-3.9*	0.0073	0.0051	0.035	?	0.016*	0.0095
C=C(C)Cn1c(CCCNC(=O)CC)nc2ccccc21	97	i	8	96	3	-5*	0.0085	0.0065	0.033	0.0079	0.023	0.011
CCOc1ccc(C(=O)NCC(c2cccs2)N(C)C)cc1 (centres undefined)	107	i	6	102	-8	0.052	nt	nt	nt	nt	nt	nt
O=C(Oc1ccc2ccccc2c1)c1ccco1	106	i	3	101	-8	-0.58	nt	nt	nt	nt	nt	nt
Cc1nc2nc(SCC(=O)c3ccc([N+](=O)[O-])cc3)[nH]c2cc1Br	107	i	-8	106	-8	-0.091	nt	nt	nt	nt	nt	nt
CCOc1ccccc1C1C(C#N)=C(N)Oc2n[nH]c(CC)c21 (centres undefined)	97	i	7	98	3	-4.9*	0.0086	0.007	0.03	0.0064	0.02	0.0093
COCCNC(=O)C(c1ccc(Cl)cc1)N(C(=O)Cn1nnc2ccccc21)c1cccnc1 (centres undefined)	104	i	-4	105	-4	0.61	nt	nt	nt	nt	nt	nt
CCN(CC)CCCNC(=O)c1cn(CCOC)c(=O)c2c1c1ccccc1n2C	104	i	-1	105	-5	nt	0.0094	?	0.034	0.0075	0.021	0.011
CC(=O)N1CCN(c2ccc(NCc3ccc(C)s3)cc2)CC1	104	i	14	95	-4	nt	nt	nt	nt	nt	nt	nt
Cc1nc2nc(-c3ccco3)[nH]n2c(=O)c1C	99	i	0	100	1	-0.86	nt	nt	nt	nt	nt	nt
Nc1[nH]n(-c2ccccc2)c(=O)c1N=Nc1ccc2c(c1)OCO2	nt	i	nt	nt	nt	1.4	nt	nt	nt	nt	nt	nt
O=C(N/N=C\c1cn(-c2ccccc2)nc1-c1ccccc1)c1ccc(Br)o1	103	nt	25	87	-3	3.9*	0.0095	0.012*	0.035	0.013*	0.022	?
CCOC(=O)c1ccc(NC(=O)CSc2nc(C)cc(=O)[nH]2)cc1	99	i	1	100	1	nt	0.0066	0.0043	0.032	0.0068	0.018	0.0092
Cn1nnnc1SCCNCc1ccncc1	100	i	0	105	0	nt	0.0093	0.0072	0.03	?	0.021	0.0095
COc1ccc(NC(=O)CSc2nnc3ccc(-c4ccncc4)nn23)cc1OC	92	i	9	96	9	-0.19	nt	nt	nt	nt	nt	nt
Fc1ccc(/C=N/NC(=S)Nc2ccc(Cl)cc2Cl)cc1	nt	i	nt	nt	nt	7.6*	0.0099	0.018*	0.03	0.012*	0.029*	?
Cc1nc(-c2ccccc2)sc1-c1nc(-c2cccnc2)ncc1S(=O)(=O)c1ccccc1	92	i	-11	116	9	nt	nt	nt	nt	nt	nt	nt
CCN(CCCn1c(=S)[nH]c2ccc(N3CCOCC3)cc2c1=O)c1ccccc1	90	i	16	96	10	4.9*	0.012*	0.017*	0.03	0.0095*	0.052*	0.011*
CC(C)(C)C(=O)/C=c1\[nH]c(=O)/c(=C\c2ccccc2F)s1	106	i	13	91	-9	18*	0.0078	0.024*	0.038*	0.015*	0.032*	0.018*
